Results pooled from the literature.
Each line is one published result; the experiments were not run side by side.
Target: Cytoplasmic tyrosine-protein kinase BMX (BMX, Homo sapiens, UniProt P51813)
One construct used (P51813 1-675): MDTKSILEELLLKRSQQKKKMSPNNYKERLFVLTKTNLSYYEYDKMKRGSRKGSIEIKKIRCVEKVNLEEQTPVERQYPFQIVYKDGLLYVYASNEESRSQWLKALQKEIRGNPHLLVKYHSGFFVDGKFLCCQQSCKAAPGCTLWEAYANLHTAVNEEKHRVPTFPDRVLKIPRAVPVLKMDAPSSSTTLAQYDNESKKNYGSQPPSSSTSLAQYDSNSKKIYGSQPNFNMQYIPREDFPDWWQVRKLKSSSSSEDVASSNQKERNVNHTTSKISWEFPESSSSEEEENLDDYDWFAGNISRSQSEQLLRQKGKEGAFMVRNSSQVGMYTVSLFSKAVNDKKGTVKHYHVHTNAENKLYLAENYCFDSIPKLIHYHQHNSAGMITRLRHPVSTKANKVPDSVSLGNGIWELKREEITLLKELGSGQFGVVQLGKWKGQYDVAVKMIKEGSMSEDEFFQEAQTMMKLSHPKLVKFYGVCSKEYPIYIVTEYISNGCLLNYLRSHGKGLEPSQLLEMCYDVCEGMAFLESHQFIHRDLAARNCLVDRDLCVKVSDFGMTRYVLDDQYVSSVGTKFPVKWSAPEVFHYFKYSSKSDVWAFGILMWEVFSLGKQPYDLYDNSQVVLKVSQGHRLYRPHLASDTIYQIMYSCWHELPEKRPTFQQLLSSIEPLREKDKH

SMILES | assay | setting | remaining binding [%]
O=C(c1ccc(Nc2nccc(-c3cc4ccccc4s3)n2)cc1)N1CCC(N2CCCC2)CC1 | binding, competition with immobilised ligand | 1 µM | 91
COc1ncc2cc3ccccc3nc2c1C#N | cell-free assay, competition with immobilised ligand | 5 µM | 99
COc1ccnn2ncc(-c3ccnc(N(C)C)n3)c12 | binding | 1 µM | 100
FC(F)(F)Oc1cccc(-c2cnc3ccc(-c4ccncc4)nn23)c1 | cell-free assay, competition with immobilised ligand | 5 µM | 86
CN(CCCC(F)(F)F)c1nccc(-c2cnn3ncccc23)n1 | binding | 1 µM | 83
COc1cnc(Nc2cccc(S(N)(=O)=O)c2)nc1N1CCN(c2ccccc2)C(=O)C1 | binding, competition with immobilised ligand | 1 µM | 100
COc1ccc2cc(OCC3(C(=O)O)CN(C(=O)c4ccc(F)cc4)C3)ccc2c1 | cell-free assay, competition with immobilised ligand | 1 µM | 87
C[C@@H](c1ccc(-n2cnc3c(N)ncnc32)cc1)N1CCc2nn(C)c(Cc3ccccc3)c2C1=O | binding, competition with immobilised ligand | 0.1 µM | 52
C[C@@H]1CCN(c2nccc(-c3cnn4ncccc34)n2)C1 | binding | 1 µM | 100
CCC(=N\O)/C(C)=C/c1ccc(F)cc1 | cell-free assay, competition with immobilised ligand | 1 µM | 83
CC1CCCN1c1nccc(-c2cnn3ncccc23)n1 (stereo not drawn) | binding | 1 µM | 94
O=C(c1ccc(Nc2ncc(Cl)c(-c3cc4ccccc4s3)n2)cc1)N1CCC(N2CCCC2)CC1 | binding, competition with immobilised ligand | 1 µM | 75
C[C@H](c1cccc(C#N)c1)n1cc(Cl)cc(C(N)=O)c1=N | cell-free assay, competition with immobilised ligand | 1 µM | 77
O=C(NCCCN1CCOCC1)c1ccc(Nc2nccc(-c3cc4ccccc4s3)n2)cc1 | binding, competition with immobilised ligand | 1 µM | 100
c1cnn2ncc(-c3ccnc(N4CCC45COC5)n3)c2c1 | binding | 1 µM | 90
O=C(N1CCS(=O)(=O)CC1)N1C[C@H](c2ccc(OC(F)(F)F)cc2)C[C@H](c2nc(C3CC3)no2)C1 | cell-free assay, competition with immobilised ligand | 1 µM | 100
Nc1ncc2c(n1)-c1c([nH]c3ccc(C#CC4CC4)cc13)CCCC2 | binding, competition with immobilised ligand | 1 µM | 86
CN1CCN(c2cnc3c(C4CCN(C(=O)c5ccc(OC(F)(F)F)cc5N)CC4)ncnc3c2)CC1 | cell-free assay, competition with immobilised ligand | 1 µM | 100
N[C@@H]1CCN(c2nccc(-c3cnn4ncccc34)n2)C1 | binding | 1 µM | 97
O=C(Nc1c[nH]nc1C(=O)NC1CCNCC1)c1cc(F)cc(F)c1 | binding, competition with immobilised ligand | 1 µM | 100
O=C(O)[C@H]1[C@H](Cn2nnc3ccccc3c2=O)CC[C@@H]1C(=O)c1ccc(OCCC2CCOCC2)cc1 | cell-free assay, competition with immobilised ligand | 1 µM | 92
